Only some compounds are listed: those with a hit (about 1.4% of all), similar ones and a draw of the others.
Platelet DG rel: platelet dense granule release activity | inhibition, %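 (compounds screened at 7.5 µM in platelet-rich plasma)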 | 300,000 compounds, 0.22% hits | human platelet-rich plasma, SFLLRN dense granule ATP release, luminescence;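 active = mean replicate score, as percent of positive control, at or above 50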
STAT3 blocker: inhibitors of IL-6 induced STAT3 signaling. 190,000 compounds, 0.89% hits. U3A cells, IL-6 STAT3-luciferase reporter, luminescence; host cell line lacks STAT1. AID 862. inhibition, % at 5.5 µM;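 active = inhibition above the mean inhibition across all screened compounds plus 3 SD, cut at about 44% in these data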
PERK inhibitor: human PERK inhibition, primary cell-based screen | CHO PERK-DD fusion, SEAP luminescence translation reporter | inhibition, % at 5.6 µM | Q9NZJ5 | 220,000 compounds, 0.17% hits;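 active = inhibition above the mean inhibition of all tested compounds plus 3 SD, set separately per screening campaign, cut at about 2.9% in these data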;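 also: PERK kinase domain activated by AP20187 dimerizer at 100 nM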
STAT3 act-1: STAT3 signaling activation; U3A cells, IL-6 STAT3-luciferase reporter, luminescence; 100% = signal with IL-6 EC80 alone; activation (% of control), % at 5.6 µM; 190,000 compounds, 0.91% hits; AID 871;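 active = activation above the screen-wide mean of compound activation plus 3 SD, cut at about 130% in these data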
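Material: STAT1-lacking human U3A cells, STAT3 luciferase reporter | Benchmarks: IL-6-only wells as 100% reference | Probe or stimulus: IL-6 (33 ng/mL) | Timing: Compound 1 h, then IL-6 6 h at 37 °C | Detection: Luminescence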
STAT1 blocker: inhibitors of IFN-gamma induced STAT1 signaling; AID 920; inhibition, % at 5.5 µM; 200,000 compounds, 0.35% hits; NIH 3T3 STAT1-luciferase reporter, luminescence;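 active = inhibition above a set limit, the mean inhibition across all tested compounds plus 3 SD, cut at about 34% in these data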
STAT3 act-2: STAT3 activation, confirmation assay | AID 1267 | shares compounds with STAT3 act-1 | U3A STAT3-luciferase reporter, IL-6 potentiation, luminescence; U3A cells lack STAT1; 100 means same as IL-6 alone | potentiation (% of control), % at 5.7 µM | 1,200 compounds, 64% hits;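 active = percent activation of the STAT3 luciferase reporter above a set limit taken from the earlier primary screen, cut at about 130% in these data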
NFkB act 2: activates NF-kappaB, counter-screen to STAT3 activators; shares compounds with STAT3 act-1; human cells, NF-kappaB reporter activation; activation (% of control), % at 5.7 µM; 1,200 compounds, 11% hits; in the data active = activation above about 120%;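 also: reporter induced by TNF-alpha stimulation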
STAT1 act STAT3c: counter-screen for STAT3 activators: STAT1 activation; shares compounds with STAT3 act-1; NIH 3T3 STAT1-luciferase reporter, IFN-gamma, luminescence; activation (% of control), % at 5.7 µM; 1,200 compounds, 13% hits; AID 1318;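 active = activation above the solvent-only control well mean plus 3 SD, set per screening run, cut at about 120% in these data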
Of the large screens only hits and unclear results are named; the others gave an inactive call (follow-up assays come after a bar, where shown).

Cc1ccc(CSCC(=O)N2CCOCC2)cc1	none
COc1ccc(N(C(C)=O)c2nc(C)cc(C)c2C#N)c(OC)c1	STAT3 act-1 154 | STAT3 act-2 157 | NFkB act 2 inactive | STAT1 act STAT3c inactive
Cc1cc(Nc2ccccc2)n(C(=O)c2ccc(Cl)cc2)n1	STAT3 act-1 140 | STAT3 act-2 inactive | NFkB act 2 inactive | STAT1 act STAT3c 133
Cn1c(Cc2c[nH]c3ccccc23)n[nH]c1=S	STAT3 act-1 155 | STAT3 act-2 inactive | NFkB act 2 inactive | STAT1 act STAT3c inactive
CSCC[C@H](NC(=O)CCn1nnc2ccccc2c1=O)C(=O)O	STAT3 act-1 139 | STAT3 act-2 inactive | NFkB act 2 inactive | STAT1 act STAT3c inactive
Cc1[nH]c2ccccc2c1Cc1n[nH]c(=S)n1C	none
Cc1ccc(NC(=O)CN(C)CC(=O)Nc2ccccc2C(=O)Nc2ccccc2)cc1	STAT3 act-1 147 | STAT3 act-2 inactive | NFkB act 2 inactive | STAT1 act STAT3c inactive
CCCCCCOC1(c2ccccc2)OC(=O)c2ccccc21 (stereo not drawn)	none
COC(=O)c1c(NC(=O)CN2CCN(c3ccccc3OC)CC2)c2c(C)cccc2n1C	none (no result: Platelet DG rel)
COc1ccc(Oc2nc(C)cc(C)c2C#N)cc1	none
CCOC(=O)c1c(NC(=S)NCC2CCCO2)sc(C)c1C (stereo not drawn)	none
COc1ccc(Cn2c(=O)[nH]c3cc(C(=O)N4CCN(c5ccccc5OC)CC4)ccc3c2=O)cc1	none (no result: STAT3 blocker, PERK inhibitor, STAT3 act-1, STAT1 blocker)
Cn1cnc([N+](=O)[O-])c1Oc1ccc2ccccc2c1	STAT3 act-1 139 | STAT3 act-2 133 | NFkB act 2 inactive | STAT1 act STAT3c inactive
CN(c1ccc(C(=O)N2CCN(Cc3ccccc3)CC2)cc1)S(=O)(=O)c1ccccc1	none (no result: STAT3 blocker, PERK inhibitor, STAT3 act-1, STAT1 blocker)
O=C(c1ccccc1)N1CCCC(c2nc3c(nnn3Cc3ccccc3)c(=O)[nH]2)C1 (stereo not drawn)	STAT3 act-1 148 | STAT3 act-2 inactive | NFkB act 2 inactive | STAT1 act STAT3c inactive
O=[N+]([O-])c1cccc(C(=Nc2ccccc2)NO)c1	none
Cc1cc(O)c(C(=O)Nc2cccc(Cl)c2)c(=O)n1C	none (no result: STAT3 blocker, PERK inhibitor, STAT3 act-1, STAT1 blocker)
CC(=O)Nc1ccc(NC(=O)CCCSc2nc3ccccc3s2)cc1	STAT3 act-1 140 | STAT3 act-2 inactive | NFkB act 2 inactive | STAT1 act STAT3c inactive
COC(=O)c1[nH]c2cc(C)ccc2c1NC(=O)CN1CCCc2ccccc21	STAT3 act-1 156 | STAT3 act-2 143 | NFkB act 2 inactive | STAT1 act STAT3c 137
O=C(Nc1cccnc1)c1ccco1	none
CC(C)CN(Cc1cc(=O)oc2cc(-c3ccccc3)c(O)cc12)CC(C)C	none (no result: STAT3 blocker, STAT3 act-1, STAT1 blocker)
NS(=O)(=O)c1ccc(NC(=S)NCc2ccco2)cc1	STAT3 act-1 136 | STAT3 act-2 inactive | NFkB act 2 inactive | STAT1 act STAT3c inactive
O=[N+]([O-])c1ccc(O)c(C2=NNC(c3ccccc3F)C2)c1 (stereo not drawn)	none (no result: STAT3 blocker, STAT3 act-1, STAT1 blocker)
CCOC(=O)c1c(C)[nH]c(C(=O)OCC(=O)Nc2cc(Cl)ccc2OC)c1C	STAT3 act-1 148 | STAT3 act-2 inactive | NFkB act 2 inactive | STAT1 act STAT3c inactive
CC1Oc2ccccc2OC1C(=O)Nc1ccccn1 (stereo not drawn)	STAT3 act-1 156 | STAT3 act-2 144 | NFkB act 2 inactive | STAT1 act STAT3c inactive
Cc1cccc(OCC(=O)Nc2cc(NC(=O)COc3cccc(C)c3C)cc(C(=O)O)c2)c1C	none (no result: STAT3 blocker, PERK inhibitor, STAT3 act-1, STAT1 blocker)
CCOC(=O)C1=NN(c2ccc(OC)cc2)C(c2ccccc2)CC1=O (stereo not drawn)	none
NC(=O)Cn1c(=O)n(Cc2ccco2)c(=O)c2c3c(sc21)CCCCC3	STAT3 act-1 147 | STAT3 act-2 inactive | NFkB act 2 inactive | STAT1 act STAT3c inactive
CN(C)S(=O)(=O)c1cccc(C(=O)N2CCc3ccccc32)c1	STAT3 act-1 148 | STAT3 act-2 inactive | NFkB act 2 inactive | STAT1 act STAT3c inactive
CCCn1c2ccccc2c2nnc(SCC(=O)OC)nc21	none

High-throughput results: PubChem BioAssay, several laboratories
